Measurements reported in ChEMBL document CHEMBL5678814, “Novel Mps1 Kinase Inhibitors with Potent Antitumor Activity” (Mol Cancer Ther, 2016).

How the values were obtained:
[1] = Tmax in female NMRI mouse plasma at 1 mg/kg, po measured after 24 hrs by LC/-MS/MS analysis
[2] = Volume of distribution at steady state in male CD1 mouse plasma at 0.5 mg/kg, iv measured after 24 hrs by LC/-MS/MS analysis; type: ADME, organism-based; conditions: read-out: Vdss
Summary of the method: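 Male CD1 mice received a single iv bolus of 0.5 mg/kg in 1% DMSO/99% plasma. Plasma was sampled at 2, 5, 15, 30 and 45 min and at 1, 2, 4, 6, 8 and 24 h, precipitated with ice-cold acetonitrile (1:5), and supernatants were run by LC/MS-MS. Parameters were estimated from plasma concentration data, with AUC by the log-linear trapezoidal rule.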

[3] = system: Caco-2; assay: Antiproliferative activity against human Caco-2 cells assessed as cell growth inhibition incubated for 96 hrs by crystal violet staining; conditions: Caco-2, 96 h
[4] = system: HT-1080; assay: Antiproliferative activity against human HT-1080 cells assessed as cell growth inhibition incubated for 96 hrs by MTS assay; type: functional, cell-based; conditions: HT-1080, 96 h
[5] = system: HCT-116; assay: Antiproliferative activity against human TP53 wildtype HCT-116 cells assessed as cell growth inhibition incubated for 96 hrs by crystal violet staining; conditions: HCT-116, 96 h
[6] = system: HT-29; assay: Antiproliferative activity against human HT-29 cells assessed as cell growth inhibition incubated for 96 hrs by crystal violet staining; conditions: HT-29, 96 h
[7] = system: VCaP; assay: Antiproliferative activity against human VCaP cells assessed as cell growth inhibition incubated for 96 hrs by MTS assay; type: functional, cell-based
[8] = system: MSTO-211H; assay: Antiproliferative activity against human MSTO-211H cells assessed as cell growth inhibition incubated for 96 hrs by crystal violet staining
[9] = system: SK-MEL-28; assay: Antiproliferative activity against human SK-MEL-28 cells assessed as cell growth inhibition incubated for 96 hrs by crystal violet staining; conditions: SK-MEL-28, 96 h
[10] = system: NCI-H526; assay: Antiproliferative activity against human NCI-H526 cells assessed as cell growth inhibition incubated for 96 hrs by MTS assay; type: functional, cell-based; conditions: NCI-H526, 96 h
[11] = Toxicity in human A2780cis cells xenografted female athymic NMRI mouse model assessed as change in body weight at 2.5 mg/kg, po administered twice daily intermittent for 2 days on/5 days off; type: organism-based; conditions: in vivo, 168 h, time 7 day
Summary of the method: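 A2780cis cells (2×10^6 in 100% Matrigel) implanted s.c. in athymic mice. Treatment started at ~30 mm2. Oral dosing twice daily, 2 days on/5 days off, with PEG 400/ethanol/Solutol vehicle controls. Dose based on individual body weight. Body weight monitored two to three times weekly as toxicity measure; >20% loss deemed toxic.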

[12] = system: HeLa; assay: cells; conditions: Homo sapiens, 4 h
[13] = system: HCT-116; assay: Antiproliferative activity against human HCT-116 cells assessed as cell growth inhibition incubated for 96 hrs by crystal violet staining; conditions: HCT-116, 96 h
[14] = system: NCI-H28; assay: Antiproliferative activity against human NCI-H28 cells assessed as cell growth inhibition incubated for 96 hrs by crystal violet staining; conditions: NCI-H28, 96 h
[15] = biological target: Serine/threonine-protein kinase BRSK2 (Homo sapiens, UniProt Q8IWQ3); assay: Binding affinity to BRSK2 (unknown origin) assessed as dissociation constant
Serine/threonine-protein kinase BRSK2, sequence (Q8IWQ3 whole entry): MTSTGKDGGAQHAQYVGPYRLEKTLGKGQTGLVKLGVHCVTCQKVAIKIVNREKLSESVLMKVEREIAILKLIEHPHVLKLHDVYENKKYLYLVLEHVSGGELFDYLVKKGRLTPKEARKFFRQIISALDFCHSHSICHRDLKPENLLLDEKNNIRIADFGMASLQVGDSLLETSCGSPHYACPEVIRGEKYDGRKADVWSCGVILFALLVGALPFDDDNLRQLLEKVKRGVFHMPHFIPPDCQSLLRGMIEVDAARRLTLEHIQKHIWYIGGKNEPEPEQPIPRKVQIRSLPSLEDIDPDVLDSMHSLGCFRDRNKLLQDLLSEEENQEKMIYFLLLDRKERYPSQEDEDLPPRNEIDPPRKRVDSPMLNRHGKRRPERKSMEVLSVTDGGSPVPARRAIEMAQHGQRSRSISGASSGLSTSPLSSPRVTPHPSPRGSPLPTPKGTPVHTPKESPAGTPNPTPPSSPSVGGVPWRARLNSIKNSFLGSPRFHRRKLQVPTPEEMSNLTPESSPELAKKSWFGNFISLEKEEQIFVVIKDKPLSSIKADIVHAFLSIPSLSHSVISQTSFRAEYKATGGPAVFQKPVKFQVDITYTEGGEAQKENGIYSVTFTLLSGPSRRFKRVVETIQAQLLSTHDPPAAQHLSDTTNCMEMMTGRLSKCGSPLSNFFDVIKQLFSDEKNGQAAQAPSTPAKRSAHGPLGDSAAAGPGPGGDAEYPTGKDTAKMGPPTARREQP

[16] = system: Rh41; assay: Antiproliferative activity against human Rh41 cells assessed as cell growth inhibition incubated for 96 hrs by MTS assay; type: functional, cell-based; conditions: Rh41, 96 h
[17] = system: RKO; assay: Antiproliferative activity against human TP53 wildtype RKO cells assessed as cell growth inhibition incubated for 96 hrs by crystal violet staining
[18] = Antiproliferative activity against human OUMS-23 cells assessed as cell growth inhibition incubated for 96 hrs by crystal violet staining; conditions: OUMS-23, 96 h
[19] = system: SK-MES-1; assay: Antiproliferative activity against human SK-MES-1 cells assessed as cell growth inhibition incubated for 96 hrs by MTS assay; type: functional, cell-based; conditions: SK-MES-1, 96 h
[20] = Volume of distribution at steady state in male Wistar rat plasma at 0.5 mg/kg, iv measured after 24 hrs by LC/-MS/MS analysis; type: ADME, organism-based; conditions: read-out: Vdss
[21] = system: SAOS-2; assay: Antiproliferative activity against human SAOS-2 cells assessed as cell growth inhibition incubated for 96 hrs by MTS assay; type: functional, cell-based; conditions: SAOS-2, 96 h
[22] = system: JJN-3; assay: Antiproliferative activity against human JJN-3 cells assessed as cell growth inhibition incubated for 96 hrs by crystal violet staining; conditions: JJN-3, 96 h
[23] = system: NCI-H1770; assay: Antiproliferative activity against human NCI-H1770 cells assessed as cell growth inhibition incubated for 96 hrs by crystal violet staining; conditions: NCI-H1770, 96 h
[24] = system: NCI-H1299; assay: Antiproliferative activity against human NCI-H1299 cells assessed as cell growth inhibition incubated for 96 hrs by crystal violet staining; conditions: NCI-H1299, 96 h
[25] = biological target: Mast/stem cell growth factor receptor Kit (Homo sapiens, UniProt P10721); assay: Binding affinity to KIT (unknown origin) assessed as dissociation constant
Mast/stem cell growth factor receptor Kit, sequence (P10721 whole entry): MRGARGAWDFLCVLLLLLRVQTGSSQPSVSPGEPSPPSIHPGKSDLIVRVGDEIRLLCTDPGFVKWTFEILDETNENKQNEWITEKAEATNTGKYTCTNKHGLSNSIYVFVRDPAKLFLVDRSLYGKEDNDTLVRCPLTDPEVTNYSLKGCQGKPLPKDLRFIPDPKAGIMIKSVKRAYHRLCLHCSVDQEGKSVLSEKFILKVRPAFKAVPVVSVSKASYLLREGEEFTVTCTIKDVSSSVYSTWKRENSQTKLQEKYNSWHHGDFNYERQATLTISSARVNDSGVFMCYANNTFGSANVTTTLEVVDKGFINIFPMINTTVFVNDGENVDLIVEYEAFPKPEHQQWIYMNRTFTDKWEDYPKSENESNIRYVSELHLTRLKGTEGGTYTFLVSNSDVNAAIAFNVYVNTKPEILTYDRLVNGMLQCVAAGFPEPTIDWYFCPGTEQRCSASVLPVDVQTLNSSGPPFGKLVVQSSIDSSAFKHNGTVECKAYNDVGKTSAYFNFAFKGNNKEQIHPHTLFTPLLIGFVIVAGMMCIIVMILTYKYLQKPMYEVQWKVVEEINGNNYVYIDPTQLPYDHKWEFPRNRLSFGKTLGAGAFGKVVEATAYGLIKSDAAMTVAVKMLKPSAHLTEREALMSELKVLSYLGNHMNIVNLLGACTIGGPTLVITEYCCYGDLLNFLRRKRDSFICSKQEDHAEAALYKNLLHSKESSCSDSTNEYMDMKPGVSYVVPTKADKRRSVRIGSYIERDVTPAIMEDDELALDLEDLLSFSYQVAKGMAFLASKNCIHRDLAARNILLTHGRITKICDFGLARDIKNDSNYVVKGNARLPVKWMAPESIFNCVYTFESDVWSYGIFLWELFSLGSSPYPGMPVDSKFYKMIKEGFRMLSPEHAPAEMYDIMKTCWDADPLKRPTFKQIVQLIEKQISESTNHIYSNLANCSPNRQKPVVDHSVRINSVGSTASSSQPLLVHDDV

[26] = system: Caov-3 cell line; assay: Antiproliferative activity against human Caov-3 cell line assessed as cell growth inhibition incubated for 96 hrs by crystal violet staining; conditions: Caov-3, 96 h
[27] = system: KM-H2; assay: Antiproliferative activity against human KM-H2 cells assessed as cell growth inhibition incubated for 96 hrs by MTS assay; type: functional, cell-based; conditions: KM-H2, 96 h
[28] = biological target: Misshapen-like kinase 1 (Homo sapiens, UniProt Q8N4C8); assay: Binding affinity to MINK (unknown origin) assessed as dissociation constant
Misshapen-like kinase 1, sequence (Q8N4C8 whole entry): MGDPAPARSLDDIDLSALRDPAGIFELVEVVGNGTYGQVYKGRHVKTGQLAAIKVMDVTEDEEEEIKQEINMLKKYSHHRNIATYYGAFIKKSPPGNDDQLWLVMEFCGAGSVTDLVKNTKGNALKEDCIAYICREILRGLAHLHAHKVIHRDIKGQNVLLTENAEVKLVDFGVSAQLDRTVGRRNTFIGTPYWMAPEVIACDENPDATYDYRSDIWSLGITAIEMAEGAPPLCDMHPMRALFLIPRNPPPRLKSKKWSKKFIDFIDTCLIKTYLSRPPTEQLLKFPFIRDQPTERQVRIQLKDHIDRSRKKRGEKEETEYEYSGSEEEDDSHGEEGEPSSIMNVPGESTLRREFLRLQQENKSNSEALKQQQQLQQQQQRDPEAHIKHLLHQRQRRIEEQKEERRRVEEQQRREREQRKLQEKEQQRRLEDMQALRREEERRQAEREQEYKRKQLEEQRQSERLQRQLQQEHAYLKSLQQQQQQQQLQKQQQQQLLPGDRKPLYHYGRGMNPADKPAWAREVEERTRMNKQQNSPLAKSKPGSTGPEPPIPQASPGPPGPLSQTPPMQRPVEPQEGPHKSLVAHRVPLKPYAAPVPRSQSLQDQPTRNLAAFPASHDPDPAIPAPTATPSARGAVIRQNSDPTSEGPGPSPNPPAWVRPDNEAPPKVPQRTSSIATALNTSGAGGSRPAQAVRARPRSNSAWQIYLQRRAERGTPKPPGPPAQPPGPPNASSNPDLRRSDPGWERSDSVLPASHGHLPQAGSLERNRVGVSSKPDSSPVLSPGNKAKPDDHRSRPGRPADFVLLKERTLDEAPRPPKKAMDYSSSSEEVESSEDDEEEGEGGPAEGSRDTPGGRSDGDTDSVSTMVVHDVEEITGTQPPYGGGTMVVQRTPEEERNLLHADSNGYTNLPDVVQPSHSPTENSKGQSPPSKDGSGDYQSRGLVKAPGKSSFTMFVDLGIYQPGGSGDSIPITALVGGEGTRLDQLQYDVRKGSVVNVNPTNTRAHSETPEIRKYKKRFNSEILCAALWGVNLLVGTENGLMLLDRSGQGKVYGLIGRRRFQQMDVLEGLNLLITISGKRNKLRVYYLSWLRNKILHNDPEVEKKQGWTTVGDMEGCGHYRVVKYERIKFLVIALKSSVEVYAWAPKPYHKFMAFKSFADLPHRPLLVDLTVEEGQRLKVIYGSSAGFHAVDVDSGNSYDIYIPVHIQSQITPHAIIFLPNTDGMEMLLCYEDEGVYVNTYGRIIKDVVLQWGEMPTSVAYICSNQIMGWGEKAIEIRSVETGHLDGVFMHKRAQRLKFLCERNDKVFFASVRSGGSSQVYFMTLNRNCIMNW

[29] = system: NCI-H661; assay: Antiproliferative activity against human NCI-H661 cells assessed as cell growth inhibition incubated for 96 hrs by MTS assay; type: functional, cell-based; conditions: NCI-H661, 96 h
[30] = system: HCT-116; assay: Antiproliferative activity against human TP53 mutant HCT-116 cells assessed as cell growth inhibition incubated for 96 hrs by crystal violet staining; conditions: HCT-116, 96 h
[31] = system: KU-19-19; assay: Antiproliferative activity against human KU-19-19 cells assessed as cell growth inhibition incubated for 96 hrs by MTS assay; type: functional, cell-based; conditions: KU-19-19, 96 h
[32] = Antitumor activity against human A2780cis cells xenografted female athymic NMRI mouse model assessed as T/C ratio at 2.5 mg/kg, po administered twice daily intermittent for 2 days on/5 days off; type: functional; conditions: time 7 day
[33] = Cmax in female NMRI mouse plasma at 1 mg/kg, po measured after 24 hrs by LC/-MS/MS analysis

COc1cc(S(C)(=O)=O)ccc1Nc1nc2ccc(-c3ccc(NC(=O)[C@H](C)c4ccc(F)cc4)cc3)cn2n1 [BAY-1161909]
Tmax [1]: 4 h | Vd [2]: 3.4 L/kg | IC50 [3]: 1.8 µM | IC50 [4]: 0.45 µM | IC50 [5]: 0.042 µM | IC50 [6]: 0.1 µM | IC50 [7]: > 3 µM | IC50 [8]: 0.07 µM | IC50 [9]: 0.67 µM | IC50 [10]: 0.1 µM | Activity [11]: Non-Toxic | IC50 [12]: 0.056 µM | IC50 [13]: 0.056 µM | IC50 [14]: 0.11 µM | Kd [15]: 40 µM | IC50 [16]: 0.15 µM | IC50 [17]: 0.039 µM | IC50 [18]: > 3 µM | IC50 [19]: 0.21 µM | Vd [20]: 2.4 L/kg | IC50 [21]: 0.52 µM | IC50 [22]: 0.1 µM | IC50 [23]: 0.1 µM | IC50 [24]: 0.12 µM | Kd [25]: 0.37 µM | IC50 [26]: 0.098 µM | IC50 [27]: 0.22 µM | Kd [28]: 40 µM | IC50 [29]: 0.26 µM | IC50 [30]: 0.059 µM | IC50 [31]: 0.086 µM | T/C [32]: 0.43 | Cmax [33]: 120 ng/mL
